In ChEMBL document CHEMBL4480372, “Design, synthesis, and in vitro and in vivo characterization of 1-{4-[4-(substituted)piperazin-1-yl]butyl}guanidines and their piperidine analogues as histamine H3 receptor antagonists” (Medchemcomm, 2019):
One block for each compound: values may come before it. Activity calls are given as the source filed them. The calls are words filed in the database; no cut-off is given here.

Experiments:
Histamine H1 receptor [1] = biological target: T1, Histamine H1 receptor (Cavia porcellus, UniProt P31389); assay: (§1) Antagonist activity at histamine H1 receptor in guinea pig ileum preincubated for 10 mins followed by histamine addition during 30 mins equilibration period with washing every 10 mins; type: tissue-based; conditions: read-out: pA2 (converted)
Histamine H3 receptor [2] = biological target: T2, Histamine H3 receptor (Cavia porcellus, UniProt Q9JI35); assay: Antagonist activity at histamine H3 receptor in guinea pig jejunum assessed as effect on […] inhibition of electrically evoked contraction treated 20 mins after […]; type: tissue-based; conditions: read-out: pA2 (converted)
Procedure, shortened: (§2)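 Guinea pig jejunum segments (2 cm) were electrically stimulated between platinum electrodes in Krebs buffer gassed with 95% O2/5% CO2 at 37 °C, with isotonic recording under 1.0 g tension. […] After 20 min, cumulative half-log (R)-α-methylhistamine concentration-response curves were recorded until the response stopped changing.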

Histamine H1 receptor [3] = biological target: T1, Histamine H1 receptor; assay: Antagonist activity at histamine H1 receptor in guinea pig ileum preincubated for 10 mins followed by histamine addition during 30 mins equilibration period with washing every 10 mins; conditions: read-out: pA2 (converted)
Homo sapiens = organism: Homo sapiens; assay: Selectivity ratio of Ki for recombinant human histamine H4 receptor expressed in CHO cell membranes to Ki for recombinant human histamine H3 receptor expressed in HEK293 cells; type: cell-based
[4] = biological target: Histamine H3 receptor (Rattus norvegicus) (UniProt Q9QYN8); assay: Antagonist activity at rat histamine H3 receptor assessed as reduction in serotonin level in rat cortex at 3 mg/kg, sc administered for 5 consecutive days measured at 24 hrs post last dose by RIA or ELISA method; type: organism-based
Procedure, shortened: (§3)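 Male rats aged 9-10 weeks (Wistar or Lewis, n = 8) received 3 mg kg⁻¹ per day s.c. for 5 days. Saline-dosed and ciproxifan-dosed groups were included. Rats were killed 24 h after the last injection. The cerebral cortex was dissected, frozen in liquid nitrogen, stored at -80 °C and homogenized in 3 volumes of water. Dopamine, noradrenaline and serotonin were measured by RIA; histamine by ELISA.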

[5] = biological target: Histamine H3 receptor (Rattus norvegicus) (UniProt Q9QYN8); assay: Antagonist activity at rat histamine H3 receptor assessed as reduction in histamine level in rat cortex at 3 mg/kg, sc administered for 5 consecutive days measured at 24 hrs post last dose by RIA or ELISA method; type: organism-based; procedure, shortened: as §3
[6] = biological target: Histamine H3 receptor (Rattus norvegicus) (UniProt Q9QYN8); assay: Antagonist activity at rat histamine H3 receptor assessed as reduction in dopamine level in rat cortex at 3 mg/kg, sc administered for 5 consecutive days measured at 24 hrs post last dose by RIA or ELISA method; type: organism-based; procedure, shortened: as §3
Histamine H3 receptor [7] = biological target: Histamine H3 receptor (Rattus norvegicus, UniProt Q9QYN8); assay: Displacement of [3H]-Nalpha-Methylhistamine from rat histamine H3 receptor expressed in HEK293T cell membranes after 120 mins by liquid scintillation counting analysis
Histamine H4 receptor = Histamine H4 receptor (Homo sapiens, UniProt Q9H3N8); assay: Displacement of [3H]histamine from human recombinant histamine H4 receptor expressed in CHO cell membranes after 1 hrs by liquid scintillation counting analysis
[8] = biological target: Histamine H3 receptor (Rattus norvegicus) (UniProt Q9QYN8); assay: Antagonist activity at rat histamine H3 receptor assessed as reduction in noradrenaline level in rat cortex at 3 mg/kg, sc administered for 5 consecutive days measured at 24 hrs post last dose by RIA or ELISA method; type: organism-based; procedure, shortened: as §3
Rattus norvegicus [9] = assay: Reduction in pellet consumption in Wistar rat at 3 mg/kg, sc administered daily for 5 days relative to control; type: functional; set-up: scale not given: the % may be the effect or the level left
Procedure, shortened: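 Male rats aged 9-10 weeks were housed singly in metabolic cages with free access to feed and water. Wistar rats were used for one compound and Lewis rats for the others. After 1 day of adaptation, baseline intake was averaged over 3 days. Dosing was 3 mg kg⁻¹ per day s.c. for 5 days (n = 8), with saline controls (0.2 ml per day). Intake was recorded each morning as g feed per 100 g body mass.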

Rattus norvegicus [10] = assay: Effect on cerebral HNMT activity in rat at 3 mg/kg, sc administered for 5 consecutive days measured at 24 hrs post last dose by radioisotopic assay; type: functional, organism-based
Procedure, shortened: (§4)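 Cortex from rats given 3 mg kg⁻¹ per day s.c. for 5 days (n = 8) was taken 24 h after the last dose and homogenized in water. HNMT, MAO-A and MAO-B were measured radioisotopically. MAO-A used 5-[2-14C]hydroxytryptamine as substrate; MAO-B used β-[ethyl-1-¹⁴C]phenylethylamine. Clorgyline and deprenyl (final 10^-9 M) were used as inhibitors. Protein was measured by the Lowry method.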

Rattus norvegicus [11] = assay: Effect on cerebral MAO activity in rat at 3 mg/kg, sc administered for 5 consecutive days measured at 24 hrs post last dose by radioisotopic assay; type: functional, organism-based; procedure, shortened: as §4
Histamine H3 receptor [12] = biological target: Histamine H3 receptor (Homo sapiens, UniProt Q9Y5N1); assay: Displacement of [3H]-Nalpha-Methylhistamine from recombinant human histamine H3 receptor expressed in HEK293 cells after 1 hr by liquid scintillation counting analysis; type: cell-based
Histamine H3 receptor [13] = biological target: T2, Histamine H3 receptor; assay: Antagonist activity at histamine H3 receptor in guinea pig jejunum assessed as effect on […] inhibition of electrically evoked contraction treated 20 mins after […] and measured after 1 hr equilibration followed by compound wash out every 10 mins; type: tissue-based; conditions: read-out: pA2 (converted); procedure, shortened: as §2
Rattus norvegicus [14] = assay: Reduction in food consumption in Lewis rat at 3 mg/kg, sc administered daily for 5 days relative to control
[15] = biological target: Histamine H1 receptor (Cavia porcellus) (UniProt P31389); assay: as §1; type: tissue-based
Histamine H1 receptor (Cavia porcellus), sequence (P31389 whole entry): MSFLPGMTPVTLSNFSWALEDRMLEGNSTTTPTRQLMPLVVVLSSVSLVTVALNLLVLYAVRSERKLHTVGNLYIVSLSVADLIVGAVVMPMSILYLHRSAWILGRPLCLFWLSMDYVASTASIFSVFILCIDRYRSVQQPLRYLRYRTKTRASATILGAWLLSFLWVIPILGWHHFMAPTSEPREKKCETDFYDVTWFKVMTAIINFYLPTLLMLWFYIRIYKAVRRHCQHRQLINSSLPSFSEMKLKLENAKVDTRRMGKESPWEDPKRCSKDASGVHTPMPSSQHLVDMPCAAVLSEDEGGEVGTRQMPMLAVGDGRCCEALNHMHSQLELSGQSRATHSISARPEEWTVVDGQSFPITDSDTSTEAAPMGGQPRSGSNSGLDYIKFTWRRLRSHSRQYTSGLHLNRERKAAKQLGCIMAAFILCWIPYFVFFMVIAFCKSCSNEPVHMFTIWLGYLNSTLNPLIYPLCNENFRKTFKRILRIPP

Histamine H3 receptor (Rattus norvegicus), sequence (Q9QYN8 whole entry): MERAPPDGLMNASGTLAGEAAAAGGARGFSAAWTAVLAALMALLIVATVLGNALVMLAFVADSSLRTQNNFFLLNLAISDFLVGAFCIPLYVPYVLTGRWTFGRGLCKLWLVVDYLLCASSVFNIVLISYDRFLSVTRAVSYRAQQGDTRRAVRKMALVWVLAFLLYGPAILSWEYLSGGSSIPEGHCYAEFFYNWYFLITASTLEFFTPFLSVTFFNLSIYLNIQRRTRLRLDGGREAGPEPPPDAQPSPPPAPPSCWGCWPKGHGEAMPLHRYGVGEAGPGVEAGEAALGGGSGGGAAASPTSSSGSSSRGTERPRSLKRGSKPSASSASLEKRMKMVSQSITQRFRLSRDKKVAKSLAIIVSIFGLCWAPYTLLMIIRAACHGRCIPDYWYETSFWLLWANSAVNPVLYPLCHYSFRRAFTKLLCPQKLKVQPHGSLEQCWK
Histamine H3 receptor (Rattus norvegicus, UniProt Q9QYN8), sequence (Q9QYN8 whole entry): as above
T1 sequence (P31389 whole entry): as the sequence (P31389 whole entry) above
Histamine H3 receptor (Homo sapiens, UniProt Q9Y5N1), sequence (Q9Y5N1 whole entry): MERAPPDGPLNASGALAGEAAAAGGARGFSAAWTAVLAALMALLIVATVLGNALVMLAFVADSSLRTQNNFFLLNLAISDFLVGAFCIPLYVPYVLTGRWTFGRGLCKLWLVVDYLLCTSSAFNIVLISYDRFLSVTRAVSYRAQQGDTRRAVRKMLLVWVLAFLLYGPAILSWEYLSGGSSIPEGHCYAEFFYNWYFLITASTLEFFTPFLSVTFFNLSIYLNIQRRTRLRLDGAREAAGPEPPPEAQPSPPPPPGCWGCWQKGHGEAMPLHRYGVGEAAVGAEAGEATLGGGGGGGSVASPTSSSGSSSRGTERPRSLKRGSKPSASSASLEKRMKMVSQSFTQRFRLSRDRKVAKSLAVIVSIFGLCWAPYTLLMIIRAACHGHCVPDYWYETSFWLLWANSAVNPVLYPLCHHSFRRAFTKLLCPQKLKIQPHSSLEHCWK
T2 sequence (Q9JI35 whole entry): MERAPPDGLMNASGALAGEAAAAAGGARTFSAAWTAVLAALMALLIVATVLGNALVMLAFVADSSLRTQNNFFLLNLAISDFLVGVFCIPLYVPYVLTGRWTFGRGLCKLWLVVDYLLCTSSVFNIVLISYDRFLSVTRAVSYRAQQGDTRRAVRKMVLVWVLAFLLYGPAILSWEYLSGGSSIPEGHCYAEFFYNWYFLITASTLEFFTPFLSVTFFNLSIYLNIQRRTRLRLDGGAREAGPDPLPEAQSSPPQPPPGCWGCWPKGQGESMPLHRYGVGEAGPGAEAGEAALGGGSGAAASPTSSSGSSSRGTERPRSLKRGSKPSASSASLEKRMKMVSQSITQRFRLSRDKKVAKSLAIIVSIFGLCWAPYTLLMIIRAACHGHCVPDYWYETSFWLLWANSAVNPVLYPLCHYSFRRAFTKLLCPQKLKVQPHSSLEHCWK

Kb (Histamine H1 receptor [1]): 107 nM
Kb (Histamine H3 receptor [2]): 50.1 nM
Structure (SMILES): N#C/N=C(\N)N(CCCCN1CCN(CCCCCCCOc2ccccc2)CC1)Cc1ccccc1

Kb (Histamine H1 receptor [3]): 347 nM
Structure (SMILES): N=C(N)N(CCCCN1CCN(CCCCCCCOc2ccccc2)CC1)Cc1ccc(C(F)(F)F)cc1

Kb (Histamine H1 receptor [3]): 224 nM
Activity [4]: Active
Activity [5]: inactive
Activity [6]: Active
Ki (Histamine H3 receptor [7]): 15.8 nM
Ki (Histamine H4 receptor): 1200 nM
Activity [8]: inactive
Ki (Histamine H3 receptor [12]): 145 nM
Kb (Histamine H3 receptor [13]): 3.72 nM
Structure (SMILES): N=C(N)N(CCCCN1CCN(CCCCCCCOc2ccccc2)CC1)Cc1ccc([N+](=O)[O-])cc1
Ratio Ki (Homo sapiens): 8.3
Activity (Rattus norvegicus [9]): 10%
Activity (Rattus norvegicus [10]): inactive
Activity (Rattus norvegicus [11]): inactive

Kb (Histamine H1 receptor [1]): 66.1 nM
Kb (Histamine H3 receptor [2]): 10.7 nM
Structure (SMILES): N=C(NCCCCN1CCN(CCCCCCCOc2ccccc2)CC1)NCc1ccc(C(F)(F)F)cc1

Kb (Histamine H1 receptor [1]): 79.4 nM
Kb (Histamine H3 receptor [2]): 7.94 nM
Structure (SMILES): N=C(NCCCCN1CCN(CCCCCCCOc2ccccc2)CC1)NCc1ccccc1

Kb (Histamine H1 receptor [3]): 240 nM
Activity [4]: Active
Activity [5]: inactive
Activity [6]: Active
Ki (Histamine H3 receptor [7]): 25.1 nM
Ki (Histamine H4 receptor): 1070 nM
Activity [8]: inactive
Ki (Histamine H3 receptor [12]): 275 nM
Kb (Histamine H3 receptor [13]): 15.8 nM
Structure (SMILES): N=C(N)N(CCCCN1CCN(CCCCCCCOc2ccccc2)CC1)Cc1ccc(Cl)cc1
Activity (Rattus norvegicus [14]): 13.5%
Ratio Ki (Homo sapiens): 3.9
Activity (Rattus norvegicus [10]): inactive
Activity (Rattus norvegicus [11]): inactive

pA2 [15]: inactive
Kb (Histamine H3 receptor [2]): 1660 nM
Structure (SMILES): c1ccc(OCCCCCCCN2CCN(CCCCCCCOc3ccccc3)CC2)cc1

The next lines start with the compound.

Structure (SMILES): N=C(N)N(CCCCN1CCN(CCCCN(Cc2ccc(C(F)(F)F)cc2)C(=N)N)CC1)Cc1ccc(C(F)(F)F)cc1
Kb (Histamine H1 receptor [1]): 60.3 nM
Kb (Histamine H3 receptor [2]): 10.2 nM

Structure (SMILES): N=C(N)N(CCCCN1CCC(CCCCCCCOc2ccccc2)CC1)Cc1ccc(C(F)(F)F)cc1
Kb (Histamine H1 receptor [1]): 64.6 nM
Kb (Histamine H3 receptor [2]): 12.6 nM

Structure (SMILES): O=C(c1ccc(OCCCc2c[nH]cn2)cc1)C1CC1
Activity (Rattus norvegicus [14]): Active

Structure (SMILES): S=C(NC1CCCCC1)N1CCC(c2cnc[nH]2)CC1 [THIOPERAMIDE]
Kb (Histamine H3 receptor [2]): 1.05 nM

Structure (SMILES): N=C(N)N(CCCCCCCOc1ccccc1)Cc1ccccc1
Kb (Histamine H1 receptor [1]): 158 nM
Kb (Histamine H3 receptor [2]): 1660 nM

Structure (SMILES): N=C(N)N(CCCCC1CCN(CCCCCCCOc2ccccc2)CC1)Cc1ccc(C(F)(F)F)cc1
Kb (Histamine H1 receptor [1]): 126 nM
Kb (Histamine H3 receptor [2]): 4.47 nM

Structure (SMILES): N=C(N)N(CCCCN1CCN(CCCCCCCOc2ccccc2)CC1)Cc1ccccc1
Activity (Rattus norvegicus [14]): Active
Kb (Histamine H1 receptor [3]): 200 nM
Ratio Ki (Homo sapiens): 20.9
Activity [4]: Active
Activity [5]: inactive
Activity [6]: Active
Ki (Histamine H3 receptor [7]): 12.6 nM
Ki (Histamine H4 receptor): 3240 nM
Activity [8]: inactive
Activity (Rattus norvegicus [10]): inactive
Activity (Rattus norvegicus [11]): inactive
Ki (Histamine H3 receptor [12]): 158 nM
